ChEMBL document CHEMBL1122222, “Synthesis and biological activities of the Z isomers of carbapenem antibiotics” (J Med Chem, 1983)
Converted amounts (≈) assume the structure as drawn.

Experiments:
[1] = In vitro potentiation activity was tested after adding a concentration of […] into the agar plate of ampicillin; show synergistic effect; format: functional
[2] = test system: Morganella morganii; experiment: Inhibition of growth of Proteus morganii IFO 3168; format: functional; conditions: Morganella morganii, IFO 3168; read-out: MIC
Outline: (§1)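 Agar dilution MIC on Trypticase soy agar; inoculum one loopful of bacterial suspension at 10⁸ cfu/mL.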

[3] = molecular target: T1, Beta-lactamase (Proteus mirabilis) (UniProt P30897); conditions: Proteus vulgaris
T1 sequence (whole entry): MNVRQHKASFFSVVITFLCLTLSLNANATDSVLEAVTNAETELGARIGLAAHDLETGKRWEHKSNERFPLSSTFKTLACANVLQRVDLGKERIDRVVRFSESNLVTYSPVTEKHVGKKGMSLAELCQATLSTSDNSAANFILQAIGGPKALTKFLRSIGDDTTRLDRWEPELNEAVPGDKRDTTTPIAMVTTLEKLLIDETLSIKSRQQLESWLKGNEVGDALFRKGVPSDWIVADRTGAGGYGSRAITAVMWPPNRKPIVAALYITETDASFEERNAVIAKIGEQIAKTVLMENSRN

[4] = test system: Klebsiella pneumoniae; experiment: Beta-lactamase inhibitory activity against penicillinase of Klebsiella pneumoniae. TN1698
[5] = test system: Proteus vulgaris; experiment: Inhibition of growth of Proteus vulgaris IFO 3988; format: functional; conditions: Proteus vulgaris, IFO 3988; read-out: MIC; outline: as §1
[6] = test system: Mus musculus; experiment: Effective does against ip infected Escherichia coli O-111 […] when administered sc; format: functional; conditions: Mus musculus; read-out: ED50
Outline: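 Slc:ICR mice; ED50 calculated by the Reed–Muench method from survival recorded 5 days after infection.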

[7] = test system: Mus musculus; experiment: In vivo synergistic protective effect with cefotiam in mice infected with Proteus vulgaris GN4815 at 10 mg/kg dose given sc; format: functional; conditions: route subcutaneous
[8] = molecular target: Beta-lactamase (Serratia marcescens) (UniProt P18539)
Chain of Beta-lactamase (Serratia marcescens) (P18539 whole entry): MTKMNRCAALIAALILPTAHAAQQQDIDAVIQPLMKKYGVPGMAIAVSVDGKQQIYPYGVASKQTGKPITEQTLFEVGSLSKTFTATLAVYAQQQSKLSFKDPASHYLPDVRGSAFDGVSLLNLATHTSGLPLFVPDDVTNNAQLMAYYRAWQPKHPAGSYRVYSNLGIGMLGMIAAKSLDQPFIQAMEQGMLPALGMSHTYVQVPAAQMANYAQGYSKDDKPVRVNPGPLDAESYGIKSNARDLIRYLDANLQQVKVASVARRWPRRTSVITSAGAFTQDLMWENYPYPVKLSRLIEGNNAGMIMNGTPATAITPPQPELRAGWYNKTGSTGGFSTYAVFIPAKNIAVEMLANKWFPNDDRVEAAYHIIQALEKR

[9] = test system: Citrobacter freundii; experiment: Inhibition of growth of Citrobacter freundii IFO 12681; format: functional; conditions: Citrobacter freundii, IFO 12681; read-out: MIC; outline: as §1
[10] = test system: Escherichia coli; experiment: Inhibition of growth of Escherichia coli T-7; format: functional; conditions: Escherichia coli; read-out: MIC; outline: as §1
[11] = test system: Enterobacter cloacae; experiment: Inhibition of growth of Enterobacter cloacae IFO 12937; format: functional; conditions: Enterobacter cloacae, IFO 12937; read-out: MIC; outline: as §1
[12] = molecular target: Beta-lactamase (Serratia marcescens, UniProt P18539); experiment: Beta-lactamase inhibitory activity against cephalosporinase of Serratia marcescens. TN81; conditions: read-out: I50 (converted)
Chain of Beta-lactamase (Serratia marcescens, UniProt P18539) (P18539 whole entry): as above

[13] = molecular target: Beta-lactamase (Proteus vulgaris, UniProt P52664); experiment: Beta-lactamase inhibitory activity against cephalosporinase of Proteus vulgaris GN4413; conditions: read-out: I50 (converted)
Chain of Beta-lactamase (Proteus vulgaris, UniProt P52664) (P52664 whole entry, looked up): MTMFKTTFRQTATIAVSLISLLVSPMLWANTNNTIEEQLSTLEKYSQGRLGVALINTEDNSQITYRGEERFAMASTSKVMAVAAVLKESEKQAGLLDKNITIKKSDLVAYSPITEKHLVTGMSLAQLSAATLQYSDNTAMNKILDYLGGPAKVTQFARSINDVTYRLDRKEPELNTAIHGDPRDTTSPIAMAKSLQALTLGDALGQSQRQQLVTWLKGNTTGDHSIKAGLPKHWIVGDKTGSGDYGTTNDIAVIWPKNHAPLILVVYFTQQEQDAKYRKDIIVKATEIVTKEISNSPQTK

[14] = test system: Pseudomonas aeruginosa; experiment: Inhibition of growth of Pseudomonas aeruginosa IFO 3455; format: functional; conditions: Pseudomonas aeruginosa, IFO 3455; read-out: MIC; outline: as §1
[15] = molecular target: Beta-lactamase (Staphylococcus aureus, UniProt P00807); experiment: Beta-lactamase inhibitory activity against penicillinase of Staphylococcus aureus 1840; conditions: read-out: I50 (converted)
Chain of Beta-lactamase (Staphylococcus aureus, UniProt P00807) (P00807 whole entry): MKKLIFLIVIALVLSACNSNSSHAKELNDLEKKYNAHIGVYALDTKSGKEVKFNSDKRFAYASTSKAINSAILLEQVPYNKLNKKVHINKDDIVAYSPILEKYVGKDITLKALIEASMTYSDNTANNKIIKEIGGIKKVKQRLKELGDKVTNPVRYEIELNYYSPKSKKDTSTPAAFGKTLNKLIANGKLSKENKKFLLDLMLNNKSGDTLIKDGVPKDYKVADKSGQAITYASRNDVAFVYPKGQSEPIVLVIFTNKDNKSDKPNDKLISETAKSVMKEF

[16] = test system: Staphylococcus aureus; experiment: Inhibition of growth of Staphylococcus aureus 308 A-1; format: functional; conditions: Staphylococcus aureus; read-out: MIC; outline: as §1
[17] = test system: Mus musculus; experiment: In vivo synergistic protective effect with cefotiam in mice infected with Proteus vulgaris GN4815 at 1 mg/kg dose given sc; format: functional; conditions: route subcutaneous
[18] = test system: Proteus mirabilis; experiment: Inhibition of growth of Proteus mirabilis IFO 3849; format: functional; conditions: Proteus mirabilis, IFO 3849; read-out: MIC; outline: as §1
[19] = test system: Mus musculus; experiment: In vivo synergistic protective effect with cefotiam in mice infected with Proteus vulgaris GN4815 at 100 mg/kg dose given sc; format: functional; conditions: route subcutaneous
[20] = test system: Serratia marcescens; experiment: Inhibition of growth of Serratia marcescens IFO 12648; format: functional; conditions: Serratia marcescens, IFO 12648; read-out: MIC; outline: as §1
[21] = molecular target: Beta-lactamase (Staphylococcus aureus) (UniProt P00807)
Chain of Beta-lactamase (Staphylococcus aureus) (P00807 whole entry): as above

[22] = test system: Acinetobacter calcoaceticus; experiment: Inhibition of growth of Acinetobacter calcoaceticus. IFO 13006; format: functional, acinetobacter calcoacet; conditions: Acinetobacter calcoaceticus, IFO 13006; read-out: MIC; outline: as §1
[23] = test system: Escherichia coli; experiment: MIC against Escherichia coli O-111; format: functional; conditions: Escherichia coli; read-out: MIC; outline: as §1
[24] = In vitro potentiation activity was tested after adding a concentration of […] into the agar plate of ampicillin or cefotiam; show synergistic effect; format: functional
[25] = species: Mus musculus; experiment: Half life in mouse kidney homogenates; format: ADME
Outline: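 Carbapenem at 50 µg/mL incubated in 10% mouse kidney homogenate at 30 °C; residual antibiotic measured at intervals by its β-lactamase-inhibiting activity.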

[26] = test system: Klebsiella pneumoniae; experiment: Inhibition of growth of Klebsiella pneumoniae DT; format: functional; conditions: Klebsiella pneumoniae; read-out: MIC; outline: as §1
[27] = test system: Mus musculus; experiment: In vivo protective effect in mice infected with Proteus vulgaris GN4815 at (dose mg/kg) administered sc; format: functional
[28] = molecular target: T1, Beta-lactamase (Proteus mirabilis); conditions: Proteus vulgaris; remark: listed apart in the source
[29] = molecular target: Beta-lactamase (Staphylococcus aureus) (UniProt P00807); remark: listed apart in the source
[30] = molecular target: Beta-lactamase (Serratia marcescens) (UniProt P18539); remark: listed apart in the source

CC(=O)N/C=C/[S+]([O-])C1=C(C(=O)O)N2C(=O)[C@@H](C(C)(C)O)[C@H]2C1 (stereo in doubt; 20)
Activity [1]: synergistic effect

CC(=O)N/C=C/[S+]([O-])C1=C(C(=O)[O-])N2C(=O)[C@@H](C(C)(C)OS(=O)(=O)[O-])[C@H]2C1.[Na+].[Na+] (stereo partly drawn)
MIC [2]: 50 µg/mL | MIC [3]: 1.56 µg/mL | MIC [4]: 6.25 µg/mL | MIC [5]: 50 µg/mL | ED50 [6]: > 100 mg/kg | ED50 at 10 mg/kg [7]: 8.87 mg/kg | MIC [8]: 6.25 µg/mL | MIC [9]: 12.5 µg/mL | MIC [10]: 12.5 µg/mL | MIC [11]: 25 µg/mL | IC50 [12]: 118 nM | IC50 [13]: 0.793 nM | MIC [14]: > 100 µg/mL | IC50 [15]: 450 nM | MIC [16]: 12.5 µg/mL | ED50 at 1 mg/kg [17]: 12.5 mg/kg | MIC [18]: 50 µg/mL | ED50 at 100 mg/kg [19]: 3.86 mg/kg | MIC [20]: 12.5 µg/mL | MIC [21]: 12.5 µg/mL | MIC [22]: 25 µg/mL | MIC [23]: 6.25 µg/mL | Activity [24]: synergistic effect | T1/2 [25]: 22 min | MIC [26]: 12.5 µg/mL

CN(C)CCn1nnnc1SCC1=C(C(=O)O)N2C(=O)[C@@H](NC(=O)Cc3csc(N)n3)[C@H]2SC1 [CEFOTIAM]
ED50 [27]: 35.5 mg/kg

CC(=O)N/C=C\[S+]([O-])C1=C(C(=O)O)N2C(=O)[C@@H](C(C)OS(=O)(=O)O)[C@H]2C1 (stereo partly drawn)
MIC [28]: 50 µg/mL (≈ 122 µM) | IC50 [12]: 0.752 nM | IC50 [13]: 0.354 nM | MIC [29]: 50 µg/mL (≈ 122 µM) | IC50 [15]: 7.52 nM | MIC [30]: 25 µg/mL (≈ 61.2 µM)
